HSF1 inhib = HSF1 inhibition. activity change, negative = inhibition, % at 7.5 µM (by protocol). NIH3T3-HGL HSE-luciferase, MG132-induced, luminescence 8 h; active compounds read low. 300,000 tested, 0.77% active. AID 2098;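 active means more than half of replicate wells show activity change below -50%, luminescence cut by over half; inconclusive means some wells, but at most half, below -50%; inactive means no replicate well below -50%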;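 further: luciferase reports HSF-1 transcriptional activity via heat shock element; 0% = median of DMSO wells and -100% = zero luminescence signal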
L major viab = Leishmania major promastigote growth inhibition. Leishmania major promastigotes, resazurin fluorescence viability. inhibition, % at 10 µM. 200,000 tested, 9% active; in the data active means inhibition above about 50%;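 further: promastigotes grown with compound for 44 hours at 28 °C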
Hsp70 activator = Hsp70 transcriptional activation, primary screen; HeLa Hsp70 promoter luciferase reporter, luminescence; scaled: vehicle 0, proteasome-inhibitor control 100%; activation, % at 10 µM; 200,000 tested, 0.04% active;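 active means activation above the mean across all tested compounds plus 3 SD, cutoff set per campaign, cut at about 5.5% in these data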;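 further: 100% = MG132 at 30 µM as the positive control and 0% = DMSO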
T cruzi inh = blocks replication of Trypanosoma cruzi; T. cruzi beta-gal in NIH3T3, luminescence, 90 h; inhibition, % (concentration not given with the values); 300,000 tested, 1.4% active; AID 1885;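 active means mean inhibition across valid replicates above about 55%, limit read from the data; inconclusive means mean below that limit but half or more replicates reach it; inactive means mean below it, under half of replicates reach it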;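 further: signal also drops with host cell toxicity which is not excluded here; 0% = plate median of DMSO wells and 100% = zero luminescence signal; higher percent means less beta-gal luminescence so fewer parasites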
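Assay system: NIH/3T3 host cells with β-galactosidase reporter T. cruzi; input: 5,000 host fibroblasts per well; compound: single 50 nL compound addition per well in DMSO; timing: ≥90 h infection period, 3 h prior cell attachment; measured by: GalScreen β-gal luminescence, detergent lysis, 60 min; evaluation: percent inhibition of parasite-derived β-gal signal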
HSF1 activator = increases HSF-1 driven luciferase reporter signal; NIH3T3-HGL HSF-1 luciferase reporter, MG132, 8 h; 100% = twice DMSO control signal; activation, % at 9 µM; 300,000 tested, 1.7% active;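 active means mean replicate activation of at least 50% with a set share of replicates each reaching 50%; inconclusive means only one of those two conditions met; inactive means mean below 50% and too few replicates reaching it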;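 further: 0% = median of the neutral control wells and 100% = twice that signal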
* hit, by the source's call. The entries come from a sample that favours hits as a whole.

What do the screens show for `CCOc1ccc(NC(=S)N=Nc2c(O)[nH]c3ccccc23)cc1`?
HSF1 inhib: -8; L major viab: 98*; Hsp70 activator: 0; T cruzi inh: 43; HSF1 activator: 0

What do the screens show for `S=C(NCc1ccco1)N1CCN(c2ccccc2Cl)CC1`?
HSF1 inhib: 46; L major viab: -9; Hsp70 activator: 0; T cruzi inh: 6; HSF1 activator: 70*

What do the screens show for `O=C(c1ccccc1)C(C(=O)N1CCc2ccccc2C1)n1ccccc1=O` (stereo not given)?
HSF1 inhib: -16; L major viab: 73*; Hsp70 activator: 0; T cruzi inh: -6; HSF1 activator: -30

Results for CCOc1ccc(OCCCCN(C)C)cc1 ?
HSF1 inhib: -9; L major viab: 38; Hsp70 activator: 0; T cruzi inh: 2; HSF1 activator: -1

Results for CC1CCN(C(=O)C2CCN(CCCc3ccccc3)CC2)CC1 ?
HSF1 inhib: -2; L major viab: 53*; Hsp70 activator: 0; T cruzi inh: 5; HSF1 activator: 9

How did CCOc1ccccc1OCCCCN1CCCC1 do in these assays?
HSF1 inhib: -20; L major viab: 17; Hsp70 activator: 0; T cruzi inh: 11; HSF1 activator: -36

How did CCC(C)(C)C(=O)Nc1ncc(S(=O)(=O)c2ccc([N+](=O)[O-])cc2)s1 do in these assays?
HSF1 inhib: 7; L major viab: 81*; Hsp70 activator: 0; T cruzi inh: 39; HSF1 activator: 17

What do the screens show for `COc1ccc(-c2cc(C(=O)N3CCOCC3)c3cc(C)ccc3n2)cc1`?
HSF1 inhib: 0; L major viab: 65*; Hsp70 activator: 0; T cruzi inh: -7; HSF1 activator: -13

Results for COc1ccc(C2=CCCC2)c(OC)c1 ?
HSF1 inhib: 1; HSF1 activator: 1

Results for O=c1[nH]c(/C=C/c2ccccc2Cl)nc2ccccc12 ?
HSF1 inhib: 22; T cruzi inh: -4; HSF1 activator: 35

Results for O=C(Cc1ccc([N+](=O)[O-])cc1)NCc1ccncc1 ?
HSF1 inhib: -1; L major viab: -3; Hsp70 activator: 0; T cruzi inh: 9; HSF1 activator: 3

Results for COc1ccc2cc3cc(C(=O)NCc4cccnc4)oc3nc2c1 ?
HSF1 inhib: 1; L major viab: 15; Hsp70 activator: 0; T cruzi inh: -22; HSF1 activator: 15

How did CC1CCN(CC(O)COCCC23CC4CC(CC(C4)C2)C3)CC1 (stereo not given) do in these assays?
HSF1 inhib: 1; L major viab: 95*; Hsp70 activator: 0; T cruzi inh: 61*; HSF1 activator: -8

Results for Cc1ccc(NC(=S)Nc2ccccn2)c(C)c1 ?
HSF1 inhib: 22; T cruzi inh: 3; HSF1 activator: 60*

What do the screens show for `CC(C)(C)c1ccc(C2(C)NC(=O)N(CC(=O)Nc3ccc4c(c3)OCO4)C2=O)cc1` (stereo not given)?
HSF1 inhib: 0; L major viab: 77*; Hsp70 activator: 0; T cruzi inh: 28; HSF1 activator: 18

What do the screens show for `CC(C)C(c1nnnn1C1CCCCC1)N1CCN(c2ncccn2)CC1` (stereo not given)?
HSF1 inhib: -3; L major viab: -2; Hsp70 activator: 0; T cruzi inh: 0; HSF1 activator: 6

Results for O=C(NCc1ccco1)C(=O)NCC(c1ccco1)N1CCOCC1 (stereo not given) ?
HSF1 inhib: -69*; L major viab: -3; Hsp70 activator: 0; T cruzi inh: -13; HSF1 activator: -77

What do the screens show for `CCN(Cc1ccccc1)S(=O)(=O)c1cc(C(=O)NC2CCCCCC2)ccc1OC`?
HSF1 inhib: 7; L major viab: 95*; Hsp70 activator: 0; T cruzi inh: -5; HSF1 activator: 6

Results for CCn1cc(C(=O)OCC(=O)c2cc(C)n(-c3ccccc3)c2C)c(=O)c2ccc(C)nc21 ?
HSF1 inhib: -9; L major viab: -4; Hsp70 activator: 0; T cruzi inh: 17; HSF1 activator: -3

Results for Nc1c(C(=O)NC2CC2)c2nc3ccccc3nc2n1-c1ccc2c(c1)OCO2 ?
HSF1 inhib: -3; L major viab: 97*; Hsp70 activator: 0; T cruzi inh: 14; HSF1 activator: -19

What do the screens show for `CC1=NN(c2ccc(C)cc2C)C(=O)C1C(c1ccccc1)C1C(=O)N(c2ccc(C)cc2C)N=C1C` (stereo not given)?
HSF1 inhib: 48; L major viab: 5; Hsp70 activator: 0; T cruzi inh: 0; HSF1 activator: 64*

Results for O=C(COC(=O)c1ccc2c(c1)OCO2)Nc1nc(-c2ccccc2)cs1 ?
HSF1 inhib: 2; L major viab: -1; Hsp70 activator: 0; T cruzi inh: -13; HSF1 activator: 9

What do the screens show for `CCOc1ccc(Nc2nc(N)nc(CN3CCN(c4ccccc4F)CC3)n2)cc1`?
HSF1 inhib: -12; L major viab: 52*; Hsp70 activator: 0; T cruzi inh: -16; HSF1 activator: -18

Results for CCOC(=O)c1nnn(CC(=O)N2N=C(c3ccc(Cl)cc3)CC2c2ccccc2)c1C(=O)OCC (stereo not given) ?
HSF1 inhib: 20; L major viab: 2; Hsp70 activator: 0; T cruzi inh: 23; HSF1 activator: 52*

How did O=C(NCCCN1CCOCC1)c1ccc(Br)s1 do in these assays?
HSF1 inhib: -3; L major viab: 4; Hsp70 activator: 0; T cruzi inh: -16; HSF1 activator: 0

What do the screens show for `O=C(c1cccc(C(F)(F)F)c1)C1CCCN(Cc2ccc(OCCO)cc2)C1` (stereo not given)?
HSF1 inhib: 1; L major viab: 81*; Hsp70 activator: 0; T cruzi inh: 63*; HSF1 activator: 0

Results for CCOc1ccccc1Nc1nc(-c2sc(NC(=O)c3ccccc3)nc2C)cs1 ?
HSF1 inhib: -12; L major viab: 100*; Hsp70 activator: 0; T cruzi inh: 7; HSF1 activator: -32

How did COc1ccc(C2CC(c3ccccc3)=NN2C(=O)COC(=O)c2ccc(Cl)nc2)cc1 (stereo not given) do in these assays?
HSF1 inhib: 8; L major viab: 4; Hsp70 activator: 0; T cruzi inh: 11; HSF1 activator: 26

Results for CCOC(=O)N1CCN(S(=O)(=O)c2ccc(F)c(C(=O)Nc3ccc(C)c(Cl)c3)c2)CC1 ?
HSF1 inhib: 12; L major viab: 16; Hsp70 activator: 0; T cruzi inh: 16; HSF1 activator: 45

What do the screens show for `C/C(=N\NC(=O)c1c(Cl)cnn1C)c1ccc(NC(=O)c2ccncc2)cc1`?
HSF1 inhib: 14; L major viab: 12; Hsp70 activator: 0; T cruzi inh: -9; HSF1 activator: 9

What do the screens show for `Cc1cccc(C)c1OCc1cc(C(=O)N2CCN(c3ccc(F)cc3)CC2)no1`?
HSF1 inhib: 63; T cruzi inh: 13; HSF1 activator: 70*

How did NS(=O)(=O)c1ccc(N2N=C(c3ccccc3)CC2c2ccc(F)cc2)cc1 (stereo not given) do in these assays?
HSF1 inhib: 33; L major viab: 98*; Hsp70 activator: 0; T cruzi inh: 38; HSF1 activator: 47

Results for Cc1ccc(NC(=O)C2CCCN(C(=O)c3ccc(Cl)cc3)C2)cc1S(=O)(=O)N1CCOCC1 (stereo not given) ?
HSF1 inhib: 4; L major viab: 13; Hsp70 activator: 0; T cruzi inh: 62*; HSF1 activator: 19
